Screening results: PubChem BioAssay, several laboratories
Most compounds without a hit are left out; they make up all but 2.5% or so of the library.
ADAM17 inh: ADAM17 inhibitors, primary screen, biochemical, QFRET. Disintegrin and metalloproteinase domain-containing protein 17 (Homo sapiens), P78536. recombinant ADAM17, EDANS/DABCYL FRET peptide cleavage. inhibition, % at 6.95 µM. 370,000 tested, 0.83% active. AID 720648, 2013;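 active = inhibition above the mean of compounds lying between control limits plus 3 SD, set per campaign, cut at about 8.5% in these data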;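 note: 0% = DMSO-only wells as the low control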
NR2E3 ag-1: inhibitors of NR2E3-RetCOR corepressor binding, primary screen, NR2E3 agonist project, biochemical, TR-FRET, GST-NR2E3, biotin-RetCOR | Photoreceptor-specific nuclear receptor (Homo sapiens), Q9Y5X4 | 1536-well | inhibition of corepressor binding, % at 4.78 µM | 320,000 tested, 0.12% active | AID 2300, 2010;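 active = percent inhibition above the cutoff of mean plus 3 SD of all tested compounds, set per screening campaign, cut at about 20% in these data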;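 note: 0% = DMSO wells and 100% = biotin wells as full block of FRET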
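System: GST-NR2E3 and biotin-RetCOR proteins; probe or stimulus: 7 nM biotin-RetCOR; doses: compound at 4.8 µM, single dose; schedule: Compound–protein incubation for 5 h at 4 °C; detection: time-resolved FRET; read-out: percent inhibition; controls: biotin wells as high control, 0.6% DMSO wells as low control; format: 1536-well plates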
NR2E3 ag-2: NR2E3 agonists in two-hybrid cells, primary screen, cell-based, luminescence, CHO-S, Gal4-NCOR/VP16-NR2E3; luciferase; inhibition of corepressor binding, % at 3.98 µM; 360,000 tested, 0.35% active; AID 602229, 2012;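 active = inhibition above the mean of all tested compounds plus 3 SD, cut at about 70% in these data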;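 note: 0% = DMSO with NR2E3 transfected cells and 100% = cells lacking NR2E3 construct; higher means lower luciferase signal from less NR2E3 corepressor binding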
JMJD2C inh: inhibitors of GASC-1 histone demethylase, primary screen, biochemical, fluorescence, DELFIA europium; inhibition, % at 2.35 µM; AID 2099, 2009; GST-JMJD2C(1-420) H3K9me3 demethylation; Lysine-specific demethylase 4C (Homo sapiens), Q9H3R0; 330,000 tested, 0.069% active;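 active = more than half of a compound's replicate wells show inhibition beyond 50%, single wells judged on their own value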;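 note: signal counts dimethyl H3K9 product captured on neutravidin plate; 0% = median of DMSO wells and 100% = 0.3 times that DMSO median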
ADAM10 inh: human ADAM10 inhibitors, primary screen, biochemical, QFRET, HTS | Disintegrin and metalloproteinase domain-containing protein 10 (Homo sapiens), O14672 | recombinant ADAM10, EDANS/DABCYL FRET peptide cleavage, 3 h | inhibition, % at 7 µM | 370,000 tested, 0.62% active | AID 720582, 2013;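 active = inhibition above a per-campaign cutoff equal to the mean of compounds falling between control-based bounds plus 3 SD, cut at about 20% in these data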;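 note: 0% = DMSO wells while the 100% control is not disclosed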
Target sequence (O14672 214-748 limits assumed): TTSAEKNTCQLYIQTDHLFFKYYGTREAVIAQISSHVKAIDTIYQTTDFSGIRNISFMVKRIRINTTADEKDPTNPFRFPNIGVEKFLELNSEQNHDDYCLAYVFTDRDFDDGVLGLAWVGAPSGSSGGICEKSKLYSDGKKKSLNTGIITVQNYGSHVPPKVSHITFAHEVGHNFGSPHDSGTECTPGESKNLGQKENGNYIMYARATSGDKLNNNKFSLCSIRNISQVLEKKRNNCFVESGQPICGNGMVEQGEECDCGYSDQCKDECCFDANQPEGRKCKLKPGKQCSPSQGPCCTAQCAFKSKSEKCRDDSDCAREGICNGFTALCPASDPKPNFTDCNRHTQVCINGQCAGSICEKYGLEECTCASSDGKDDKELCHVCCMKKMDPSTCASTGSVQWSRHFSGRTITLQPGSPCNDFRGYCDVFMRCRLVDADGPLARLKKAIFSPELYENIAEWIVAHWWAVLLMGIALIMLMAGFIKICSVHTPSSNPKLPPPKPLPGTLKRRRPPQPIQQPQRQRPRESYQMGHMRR
proKLK7 act: proKLK7 zymogen activators, primary screen, biochemical, fluorescence intensity; Kallikrein-7 (Homo sapiens), P49862; purified proKLK7, EDANS-DABCYL substrate fluorescence; 100% is mature enzyme control, 0% vehicle; activation, % at 7 µM; 370,000 tested, 0.9% active; AID 652039, 2013;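 active = activation above the mean of all tested compounds plus 3 SD, computed per campaign excluding outliers beyond control limits, cut at about 13% in these data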
The depositor's hits bear a star; i = inactive; nt = no result given.

SMILES | ADAM17 inh | NR2E3 ag-1 | NR2E3 ag-2 | JMJD2C inh | ADAM10 inh | proKLK7 act
CC(=O)c1ccc(OCC(=O)OCC(=O)N(CC(C)C)c2c(N)n(Cc3ccccc3)c(=O)[nH]c2=O)cc1 | -0.1 | nt | -20.6 | nt | -4.1 | -0.3
NC(=S)Nc1cc2ccccc2c2ccccc12 | -27.0 | -4.6 | -30.5 | -5.4 | -109.4 | 14.1*
COc1ccc(-c2ccc(C(=O)NCc3ccc(F)c(F)c3)c3occc23)c(C)c1 | -4.1 | nt | -8.0 | nt | -16.3 | -1.1
CC(=O)c1c(C)[nH]c(C(=O)OCc2ccccc2)c1C | -2.2 | 0.8 | -74.5 | -11.2 | -4.3 | 0.0
COc1ccccc1NS(=O)(=O)c1ccc2c(c1)NC(=O)C(C)S2 (stereo unspecified) | -1.8 | -0.8 | 14.4 | 9.9 | -7.6 | 1.0
CCOc1ccc(NCc2nc3ccccc3n2CCOc2ccccc2)cc1 | 7.0 | -0.6 | -53.1 | -4.6 | 29.9* | -0.1
O=C(CCN1C(=O)/C(=C/c2ccccc2F)SC1=S)NCCCN1CCOCC1 | -0.5 | -0.4 | 11.1 | 2.4 | 0.0 | -0.4
COc1cccc(-c2csc(N3CCN(CC(=O)Nc4ccc5c(c4)OCO5)CC3)n2)c1 | 7.9 | -2.0 | 17.7 | -0.8 | 14.5 | 0.1
C[C@H](CO)N1C[C@H](C)[C@@H](CN(C)C(=O)Nc2ccc(C(F)(F)F)cc2)Oc2c(NC(=O)Nc3ccc(C(F)(F)F)cc3)cccc2C1=O | 11.6* | nt | 6.3 | -9.2 | 28.6* | 0.3
O=[N+]([O-])c1cc([N+](=O)[O-])c2oc(-c3ccccc3)c(Br)c2c1O | nt | nt | 100.2* | 1.4 | nt | nt
CN(C)S(=O)(=O)c1cccc(-c2nnc(SCc3ccc4c(c3)OCCO4)o2)c1 | 11.6* | 1.8 | -1.3 | 5.3 | 20.4* | 0.1
Cc1ccc(C2Oc3ccccc3C3=C2C(c2cccs2)n2ncnc2N3)cc1 (stereo unspecified) | -35.4 | -0.5 | -37.3 | 4.5 | -138.5 | -8.8
COCCn1c(C)cc(C2=NNC(=NC3CC3)SC2)c1C | -4.2 | -4.3 | 92.4* | 8.7 | -7.0 | -1.4
O=C(CNC(=O)c1ccccc1O)N/N=C/c1cc(Br)ccc1OC(=O)/C=C/c1ccco1 | -4.8 | 1.1 | nt | 53.7* | -16.4 | -4.2
Cc1cnc(C(=O)OCC(=O)N2CCN(S(=O)(=O)c3ccc(Cl)cc3)CC2)cn1 | 2.1 | 4.1 | 2.0 | 8.3 | -12.2 | -0.9
N#CCCN(Cc1ccccc1)C(=O)CCC(=O)c1ccc(F)cc1 | -0.8 | nt | -11.2 | nt | -0.5 | 0.2
Cc1ccc(Cn2c(SCC(=O)N3CC(=O)Nc4ccccc43)nc3ccccc3c2=O)cc1 | 8.9* | -1.8 | 7.3 | -11.1 | 15.8 | -0.8
CCN(CC)S(=O)(=O)c1ccc2oc(C(=O)NCc3ccc(F)cc3)c(C)c2c1 | 8.8* | 0.8 | 1.8 | -3.0 | 22.3* | 0.1
CCn1c(SCC(=O)Nc2nc(C)cs2)nnc1-c1ccncc1 | -0.8 | -1.4 | -16.2 | 54.3* | -0.3 | 0.2
COc1ccccc1-c1coc2cc(OC(=O)N3CCOCC3)ccc2c1=O | -4.1 | -2.2 | -37.4 | 0.7 | -8.0 | 0.5
COc1ccc(NC(=O)CN(C)C(=O)CSc2ccc3c(c2)OCCO3)cc1 | 5.0 | -2.5 | -15.5 | -9.4 | 2.1 | 1.1
COc1ccc(S(=O)(=O)N(C)C[C@H]2Oc3ccc(NC(=O)Nc4ccc(C(F)(F)F)cc4)cc3C(=O)N([C@H](C)CO)C[C@@H]2C)cc1 | 11.5* | nt | -8.8 | 23.1 | 29.1* | 0.8
CCCCn1c(SC(C)C(=O)c2ccc(OC)cc2)nc2cc(S(N)(=O)=O)ccc21 (stereo unspecified) | 19.7* | 0.6 | -33.2 | -2.1 | 26.1* | 0.0
CC1(C)CC2CC(C)(CN2S(=O)(=O)c2ccc(C(=O)Nc3cccc(S(=O)(=O)N4CCOCC4)c3)cc2)C1 (stereo unspecified) | 20.0* | -0.8 | 2.8 | 28.6 | 26.3* | -0.7
